MPTP block: mitochondrial permeability transition pore inhibitors, primary screen, biochemical, isolated mouse mitochondria, absorbance; Ca2+ swelling absorbance, 30 min; inhibition, % at 10 µM; actives 1.4% (n = 360,000);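 active means inhibition of 50% or more, scaled per plate between neutral and stimulator controls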
TAAR1 ag: human TAAR1 agonists, primary screen, Fluo-8 calcium fluorescence, CHO RD-HGA16 cells; vehicle wells 0%, saturating PEA agonist 100%; actives 0.99% (n = 360,000); activation, % at 3 µM;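 active means activation above the mean activation of all test compounds in the run plus 3 SD, cut at about 38% in these data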
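Repeats: no replicates (n 1) | Material: CHO-derived RD-HGA16 cells with stable Gα16 and human TAAR1 | Technique: Kinetic Fluo-8 calcium fluorescence | Schedule: 17-24 h seeding, 75 min 37 °C dye, 30 min RT | Evaluation: % activation from peak over basal fluorescence ratio, DMSO-to-PEA scaled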
TAAR1 antagonist: human TAAR1 antagonists, primary screen, Fluo-8 calcium fluorescence, CHO RD-HGA16 cells; inhibition, % at 3 µM; antagonist; actives 1.5% (n = 360,000); AID 624466, 2012; Trace amine-associated receptor 1 (Homo sapiens), Q96RJ0;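 active means inhibition above a per-plate cutoff, the mean inhibition of test compounds on that plate plus 3 SD, cut at about 49% in these data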
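Test system: CHO RD-HGA16 cells bearing hTAAR1 | Reagent: β-PEA, EC80 | Compound dosing: 3 µM, single point | Schedule: Dye loading 75 min at 37 °C, then 30 min room temperature | Signal: Calcium fluorescence with Fluo-8 | Evaluation: Percent inhibition of PEA-evoked calcium signal, max/basal emission ratio | Control set: DMSO-only wells and EC80 β-PEA-stimulated wells | Repeats: Singlicate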
DAGLB inh: DAGLB lipase inhibitors, primary screen, biochemical, fluorescence, HTS; Diacylglycerol lipase-beta (Homo sapiens), Q8NCG7; HEK293T DAGLB membrane lysate, EnzChek fluorogenic substrate; inhibition, % at 5.17 µM; actives 0.059% (n = 340,000); AID 504411, 2011; in the data active means inhibition above about 34%
GPR7 antagonist: GPR7 receptor antagonists, primary screen, cell-based, fluorescence, single concentration. Neuropeptides B/W receptor type 1 (Homo sapiens), P48145. GPR7-expressing cells, fluorescence antagonist assay. inhibition, % at 4.4 µM. actives 1.1% (n = 290,000); in the data active means inhibition above about 16%, passing the limit was not always enough;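 further: cells stimulated with the agonist NPW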
Target sequence (P48145 whole entry, looked up): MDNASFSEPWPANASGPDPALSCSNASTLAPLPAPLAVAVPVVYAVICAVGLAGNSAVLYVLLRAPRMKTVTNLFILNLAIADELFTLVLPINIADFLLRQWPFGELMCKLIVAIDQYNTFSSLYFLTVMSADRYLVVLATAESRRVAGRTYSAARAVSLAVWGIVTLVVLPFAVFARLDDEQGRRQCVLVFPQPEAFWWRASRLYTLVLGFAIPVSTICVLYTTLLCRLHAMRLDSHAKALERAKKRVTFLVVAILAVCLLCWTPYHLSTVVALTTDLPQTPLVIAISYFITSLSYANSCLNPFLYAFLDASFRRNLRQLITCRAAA
TAAR1 ag confirm: human TAAR1 agonists, retest of hits, confirmation, Fluo-8 calcium fluorescence, CHO RD-HGA16 cells; AID 651783, 2012; scaled: DMSO 0%, maximal phenethylamine 100%; actives 82% (n = 2,400); shares compounds with TAAR1 ag; activation, % at 3 µM;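 active means activation above a cutoff set at the run's mean compound activation plus 3 SD, cut at about 39% in these data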
Ga16 nonsel ag: nonselective calcium mobilization agonists, CHO-Ga16 cells, counter-screen for hTAAR1 agonist project, cell-based, fluorescence, CHO-Ga16 parental line. shares compounds with TAAR1 ag. Fluo-8 calcium fluorescence; normalized to maximal ATP response, DMSO zero. activation, % at 3 µM. actives 50% (n = 2,400);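 active means activation above the run cutoff, the mean activation over all tested wells plus 3 SD, cut at about 12% in these data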
TAAR1 desensitize: TAAR1 desensitization by agonist hits, confirmation, counter-screen for TAAR1 agonist project, cell-based, fluorescence, tachyphylaxis; CHO RD-HGA16 hTAAR1, Fluo-8 calcium, beta-PEA response inhibition; inhibition, % at 3 µM; AID 651951, 2012; actives 46% (n = 2,400); shares compounds with TAAR1 ag;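 active means inhibition above the run cutoff, the mean inhibition of all test compounds plus 3 SD, cut at about 49% in these data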;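 further: beta-PEA stimulus applied at its EC80; loss of beta-PEA calcium signal after compound pretreatment read as receptor desensitization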
Ga16 antag count: inhibition of ATP-evoked calcium response in CHO-Ga16 cells, counter-screen for TAAR1 agonist project, cell-based, fluorescence; shares compounds with TAAR1 ag; CHO-Ga16 ATP-induced calcium, Fluo-8 fluorescence; inhibition, % at 3 µM; actives 39% (n = 2,400); AID 651952, 2012;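 active means inhibition above the plate's mean compound inhibition plus 3 SD, computed per plate, cut at about 22% in these data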
Of the large screens only hits and unclear results are named; the others gave an inactive call (follow-up assays come after a bar, where shown). A selection: hits, their analogues and other compounds. The true share with any hit is near 4%.

CCOc1ccc2[nH]c3c(NCCO)ncnc3c2c1	none
CC(C)(C)OC(=O)NCc1ccc(NC(=O)c2nc[nH]c2C(=O)N[C@@H](Cc2ccccc2)C(=O)OC(C)(C)C)cc1	none (no result: GPR7 antagonist)
CCCN1CCCCC(NC(=O)c2cccs2)C1=O (centres undefined)	none (no result: MPTP block, DAGLB inh, GPR7 antagonist)
COc1ccc(C(C(=O)NCc2ccccc2)N(Cc2ccc3c(c2)OCO3)C(=O)c2cnccn2)cc1 (centres undefined)	none
O=C1c2ccccc2S(=O)(=O)N1Cc1cccc(S(=O)(=O)N2CCOCC2)c1	none
Cc1oc(-c2cccs2)nc1CS(=O)CC(=O)NCCc1ccccc1 (centres undefined)	TAAR1 ag 58 | TAAR1 ag confirm 73 | Ga16 nonsel ag inactive | TAAR1 desensitize inactive | Ga16 antag count inactive
Nc1nc(=O)n(C2CCC(CO)O2)cc1F (centres undefined)	none (no result: DAGLB inh, GPR7 antagonist)
Cc1cc(C)c(NC(=O)c2ccc3c(c2)NC(=O)C(C)S3)c(C)c1 (centres undefined)	none (no result: GPR7 antagonist)
CN=c1scc(-c2cccs2)n1/N=C/c1ccc(O)c(O)c1O	TAAR1 ag 45 | TAAR1 ag confirm 56 | Ga16 nonsel ag 21 | TAAR1 desensitize inactive | Ga16 antag count inactive
Cc1cccnc1C(NC(=O)C1CCN(Cc2ccc(Oc3ccccc3)cc2)CC1)c1ccc(F)cc1 (centres undefined)	none (no result: DAGLB inh, GPR7 antagonist)
CCOC(=O)/C(=C\C=C1/Sc2cc(OCC)c(OCC)cc2N1CC)C(C)=O	TAAR1 ag 121, TAAR1 antagonist 62 | TAAR1 ag confirm 167 | Ga16 nonsel ag 225 | TAAR1 desensitize 80 | Ga16 antag count 86
Cc1[nH]c(C)c(S(=O)(=O)NCCc2ccccc2)c1C(=O)N1CCCCC1	TAAR1 ag 53 | TAAR1 ag confirm inactive | Ga16 nonsel ag inactive | TAAR1 desensitize inactive | Ga16 antag count inactive
CCOC(=O)c1c(NC(=O)c2ccco2)sc2c1CCCCC2	none
Cn1ccnc1C1CCCCN1C(=O)c1cc(COc2ccc(F)cc2F)on1 (centres undefined)	TAAR1 ag 56 | TAAR1 ag confirm inactive | Ga16 nonsel ag inactive | TAAR1 desensitize inactive | Ga16 antag count inactive
Cc1ccc(S(=O)(=O)CC(=O)Nc2ncc([N+](=O)[O-])s2)cc1	none
O=C(O)c1ccc(NC(=S)NC(=O)c2ccc3ccccc3c2)cc1	TAAR1 ag 47.1 | TAAR1 ag confirm 39.6 | Ga16 nonsel ag 31.9 | TAAR1 desensitize inactive | Ga16 antag count 26.2
O=C(NCCCn1ccnc1)c1ccc(-c2cccc(Cl)c2Cl)o1	TAAR1 ag 63 (no result: GPR7 antagonist) | TAAR1 ag confirm 50 | Ga16 nonsel ag 33 | TAAR1 desensitize inactive | Ga16 antag count inactive
COc1ccc(OCC(=O)NNC(=S)NC(=O)C2CCCCC2)cc1	TAAR1 ag 65 | TAAR1 ag confirm 78 | Ga16 nonsel ag 51 | TAAR1 desensitize inactive | Ga16 antag count 36
Cc1sc(NC(=O)C2CCCCC2C(=O)O)c(C(N)=O)c1-c1ccc(C(C)(C)C)cc1 (centres undefined)	TAAR1 ag 67 | TAAR1 ag confirm 43 | Ga16 nonsel ag 20 | TAAR1 desensitize inactive | Ga16 antag count inactive
O=C(O)/C=C/C(=O)NCCC1=CCCCC1	TAAR1 ag 73, TAAR1 antagonist 84 | TAAR1 ag confirm 95 | Ga16 nonsel ag inactive | TAAR1 desensitize 97 | Ga16 antag count inactive
C/C(=N\NC(=O)c1nnn(-c2nonc2N)c1-c1ccc2c(c1)OCO2)c1ccccc1	TAAR1 ag 60.2 | TAAR1 ag confirm 96.1 | Ga16 nonsel ag 46.4 | TAAR1 desensitize inactive | Ga16 antag count inactive

Compound activity: PubChem, several laboratories
